Published values from different studies.
Compare with care: the assays were run in different laboratories.
Method: shake flask

| SMILES | test system | conditions | logD |
| --- | --- | --- | --- |
| N#CCc1ccccc1C#Cc1ccc(CCC(=O)O)c(F)c1 | PBS | pH 7.4 | 1.41 |
| O=C(O)CN(CCCc1ccccc1)CC(=O)N[C@@H](Cc1c[nH]cn1)C(=O)NCc1ccccc1 | PBS | 2 h, pH 7.4 | -0.58 |
| COc1cc2c(cc1OC)CN(CCCCn1ccc3c(OCC[18F])cccc31)C2 | aqueous buffer | pH 7.4 | 2.43 |
| C[C@]1(C(=O)O)CSC(c2ccc(OCCCCCCO)cc2O)=N1 | aqueous buffer | pH 7.4 | 0.21 |
| Cc1c(C(=O)NN2CCCCC2)nc(-c2ccc(Cl)cc2Cl)n1-c1ccc(OS(=O)(=O)CCCC(F)(F)F)cc1 | aqueous buffer | pH 7.4 | 5.3 |
| CC(C)CN(C[C@@H](O)[C@H](Cc1ccccc1)NC(=O)O[C@H]1CO[C@H]2OCC[C@H]21)S(=O)(=O)c1ccc(N)cc1 | PBS | pH 7.4 | 2.84 |
| CNC(=O)[C@H](Cc1c[nH]cn1)NC(=O)CN(CCCc1ccccc1)CC(=O)O | PBS | 2 h, pH 7.4 | -1.36 |
| CCCCc1nc2c(N)nc3ccccc3c2n1Cc1ccc(N)cc1 | PBS | pH 7.4 | 2.6 |
| CN1CCN(c2ccc3nc(-c4ccc5nc(-c6ccc(OCCCCNC(=S)Nc7ccc(CC(CN(CCN(CC(=O)O)CC(=O)O)CC(=O)O)N(CC(=O)O)CC(=O)O)cc7)cc6)[nH]c5c4)[nH]c3c2)CC1 (stereo not shown) | PBS | pH 7.4 | -1.4 |
| Cc1c(C(=O)NC2CCC(O)CC2)nc(-c2ccc(Cl)cc2Cl)n1-c1ccc(OS(=O)(=O)CCC(F)(F)F)cc1 (stereo not shown) | aqueous buffer | pH 7.4 | 4.2 |
| C[C@]1(C(=O)O)CSC(c2ccc(OCCCC(=O)O)cc2O)=N1 | aqueous buffer | pH 7.4 | -2.21 |
| Cc1c(C(=O)N[C@@H]2CCCC[C@@H]2O)nc(-c2ccc(Cl)cc2Cl)n1-c1ccc(OS(=O)(=O)CCC(F)(F)F)cc1 (single isomer, unassigned) | aqueous buffer | pH 7.4 | > 4.3 |
| O=C(O)c1ccc(-n2nc(-c3ccccc3O)nc2-c2ccccc2O)cc1 | PBS | pH 7.4 | 0.9 |
| Cc1c(C(=O)Nc2ccc(F)nc2)nc(-c2ccc(Cl)cc2Cl)n1-c1ccc(OS(=O)(=O)CCC(F)(F)F)cc1 | aqueous buffer | pH 7.4 | > 4.3 |
| O=C(O)C1=Cc2cc3ccc(cc4nc(cc5c(-c6ccccc6)c(C(=O)O)c(c(C(=O)O)c1n2)n5C(=O)O)C=C4)[nH]3 | aqueous buffer | pH 9 | 0.0277 |
| CCCCS(=O)(=O)Oc1ccc(-n2c(-c3ccc(Cl)cc3Cl)nc(C(=O)NN3CCCCC3)c2C)cc1 | aqueous buffer | pH 7.4 | 5.1 |
| CNC(=O)[C@H](Cc1c[nH]cn1)NC(=O)CN(CCCc1ccccc1)CC(=O)OC | PBS | 2 h, pH 7.4 | 1.07 |
| Cc1c(C(=O)NN2CCCCC2)nc(-c2ccc(Cl)cc2Cl)n1-c1ccc(OS(=O)(=O)CCCF)cc1 | aqueous buffer | pH 7.4 | 4.15 |
| CN1C(C(=O)Nc2ccccn2)=C(O)c2ccccc2S1(=O)=O | aqueous buffer | 48 h, pH 7.4 | -0.31 |
